Results taken from ChEMBL document CHEMBL3792374, “Discovery of a ring-opened derivative of 3-n-butylphthalide bearing NO/H2S-donating moieties as a potential anti-ischemic stroke agent” (Eur J Med Chem, 2016).
Calls of active or inactive are those of the source. No cut-off for these calls is given here.

Legend:
[1] = Induction of nitric oxide release in potassium phosphate buffer at pH 7.4 at 0.1 mM after 45 mins by Griess assay; format: physicochemical; settings: pH 7.4, 0.75 h, 100 µM
Outline: (§1)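 Compound (0.1 mM) in PBS pH 7.4 containing 2% DMSO and 5.0 mM L-cysteine was held at 37 °C for 15–300 min. Samples were taken every 15 min up to 120 min, then every 30 min. Each sample was reacted with Griess reagent for 10 min at 37 °C and absorbance read at 540 nm. Nitrite was quantified from a nitrite standard curve. Means reported; intra-group variation <10%.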

[2] = Induction of nitric oxide release in potassium phosphate buffer at pH 7.4 at 0.1 mM after 105 mins by Griess assay; format: physicochemical; settings: pH 7.4, 1.75 h, 100 µM; outline: as §1
[3] = Induction of nitric oxide release in potassium phosphate buffer at pH 7.4 at 0.1 mM after 300 mins by Griess assay; format: physicochemical; settings: pH 7.4, 5 h, 100 µM; outline: as §1
[4] = Induction of nitric oxide release in potassium phosphate buffer at pH 7.4 at 0.1 mM after 150 mins by Griess assay; format: physicochemical; settings: pH 7.4, 2.5 h, 100 µM; outline: as §1
[5] = Induction of nitric oxide release in potassium phosphate buffer at pH 7.4 at 0.1 mM after 180 mins by Griess assay; format: physicochemical; settings: pH 7.4, 3 h, 100 µM; outline: as §1
[6] = system: Rattus norvegicus; assay: (§2) Antioxidant activity in Sprague-Dawley rat brain tissue model of transient middle cerebral artery occlusion stroke model assessed as malondialdehyde levels per mg of protein at 380 mg/kg administered via oral gavage for 7 days after ischemia onset measured 24 hrs after reperfusion (reference value: 1.46 nmol); format: functional; settings: in the assay text read “before ischemia onset” for “after ischemia onset”
Outline: (§3)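 Male SD rats (280–320 g; n = 12 per group) were gavaged daily for 7 days, with 0.5% CMC-Na as vehicle. Two hours after the last dose they were anesthetized with chloral hydrate (300 mg/kg ip) and underwent 2 h MCAO followed by reperfusion. Brains were taken 24 h after reperfusion, rinsed in cold saline and stored at −70 °C. Protein was quantified, then GSH, SOD, GSH-Px and MDA were measured by kits. Mean ± SD, n = 6, ANOVA/Tukey.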

[7] = system: Rattus norvegicus; assay: Neuroprotective activity in Sprague-Dawley rat model of transient middle cerebral artery occlusion stroke model assessed as reduction in infarct size at 380 mg/kg administered via oral gavage for 7 days […] measured 24 hrs after middle cerebral artery occlusion by TTC assay; format: functional, organism-based
Outline: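 Male SD rats (280–320 g), n=12/group, dosed by gavage in 0.5% CMC-Na daily for seven days; 2 h after last dose, anesthetized (chloral hydrate 300 mg/kg ip) and subjected to 2 h intraluminal MCAO then reperfusion. At 24 h post-reperfusion, brains (n=6) cut coronally at 2 mm, stained 2% TTC 30 min 37 °C, formalin-fixed; infarct area expressed as percent of whole brain; mean SD, ANOVA/Tukey.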

[8] = system: Liver; assay: Induction of hydrogen sulfide release in rat liver homogenate at 100 uM after 60 mins by microplate reader method (reference value: 1.03 to 1.21%); format: functional, tissue-based
Outline: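 Compound was incubated at 37 °C for 0–90 min with fresh rat liver homogenate. The reaction was stopped with 1% zinc acetate and 10% trichloroacetic acid. N,N-dimethyl-p-phenylenediamine sulfate in 7.2 M HCl and FeCl3 in 1.2 M HCl were added, and absorbance was read at 670 nm after 10 min. Values were calculated against an NaHS standard curve as cumulative % conversion to H2S, n = 6.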

[9] = system: Rattus norvegicus; assay: as §2, with “glutathione” for “malondialdehyde”, “reperfusion by DTNB assay” for “reperfusion”, “23.47” for “1.46”; format: functional; settings: in the assay text read “before ischemia onset” for “after ischemia onset”; outline: as §3
[10] = Antiplatelet activity in rabbit platelet-rich plasma assessed as inhibition of ADP-induced platelet aggregation at 0.1 mM preincubated for 5 mins followed by addition of ADP measured within 5 mins by Borns turbidimetric method; format: functional; settings: Oryctolagus cuniculus
Outline: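 Rabbit carotid blood was citrated (3.8%, 9:1). PRP was obtained at 500 g for 10 min and PPP at 3000 g for 10 min. PRP was preincubated in duplicate for 5 min at 37 °C with 0.1 mM compound, plus carboxy-PTIO or BSS where indicated. ADP was then added and maximal light transmission recorded within 5 min, within 3 h of blood collection. Inhibition % was calculated versus control. Mean ± SD of three independent experiments.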

[11] = system: Rattus norvegicus; assay: Antioxidant activity in Sprague-Dawley rat brain tissue model of transient middle cerebral artery occlusion stroke model assessed as increase in superoxide dismutase levels per mg of protein at 380 mg/kg […] measured 24 hrs after reperfusion by nitroblue tetrazolium assay relative to control; format: functional
[12] = system: Rattus norvegicus; assay: Neuroprotective activity in Sprague-Dawley rat model of transient middle cerebral artery occlusion stroke model assessed as reduction in neurological deficit at 380 mg/kg […] measured 24 hrs after middle cerebral artery occlusion by Longa's method; format: functional, organism-based

CCCCC(OC(=O)CN1CCN(CCCCCOc2ccc(-c3cc(=S)ss3)cc2)CC1)c1ccccc1C(=O)Oc1ccc(/C=C/C(=O)OCCO[N+](=O)[O-])cc1OC (racemic)
Activity [1]: 6.89 µM
Activity [2]: 9.63 µM
Activity [3]: 10.57 µM
Activity [4]: 10.23 µM
Activity [5]: 10.3 µM
Activity [6]: 0.86 nmol
Activity [7]: Active
Activity [8]: 4.25%
Activity [9]: 28.05 nmol
inhibition at 100 µM [10]: 41%
Activity [11]: 32.02%
Activity [12]: Active
